Activity calls are given as the source filed them. The calls are words filed in the database; no cut-off is given here.
Key:
[1] = target: Butyrophilin subfamily 3 member A1 (Homo sapiens) (UniProt O00481); test: Activation of BTN3A1 in human Vgamma9Vdelta2 T cells assessed as induction of interleukin 2 stimulated cell proliferation by measuring increase in CD3 positive cells at 0.1 uM treated for 72 hrs measured on day 11 post last treatment by flow cytometry; assay type: cell-based
In short: (§1)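 Human peripheral blood mononuclear cells exposed to compound for 72 h together with interleukin 2, then grown for 11 days. CD3+/γδ TCR+ cells were scored by flow cytometry. […] Negative controls were cells with or without interleukin 2 and no compound. Bars show mean and SD, n=3, with ANOVA and Tukey post-hoc test.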

[2] = target: Butyrophilin subfamily 3 member A1 (Homo sapiens) (UniProt O00481); test: Activation of BTN3A1 in human Vgamma9Vdelta2 T cells assessed as induction of interleukin 2 stimulated cell proliferation by measuring increase in gammadelta T cell receptor positive cells at 0.1 uM treated for 72 hrs measured on day 11 post last treatment by flow cytometry; in short: as §1
[3] = target: Butyrophilin subfamily 3 member A1 (Homo sapiens) (UniProt O00481); test: Potency index, ratio of HMBPP EC50 to compound EC50 for BTN3A1 in human Vgamma9Vdelta2 T cells
[4] = Toxicity in human Vgamma9/Vdelta2 T cells treated for 72 hrs measured on day 11 post last treatment by flow cytometry; assay type: cell-based, Vgamma9/Vdelta2 T cell
In short: (§2)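 Human peripheral blood mononuclear cells were treated with compound for 72 h, cultured to day 11, and Vγ9Vδ2 (CD3+/γδ TCR+) cells were assessed by flow cytometry over a dose-response range. Interleukin 2 and untreated controls were included. Runs were done at least three independent times using cells from at least 2 donors.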

[5] = Selectivity index, ratio of IC50 for human Vgamma9Vdelta2 T cells to EC50 for BTN3A1 in human Vgamma9Vdelta2 T cells; assay type: functional
[6] = tested on: K562; test: Antiproliferative activity against human K562 cells after 72 hrs by fluorescence spectroscopy; assay type: cell-based; conditions: K562, 72 h
In short: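 K562 cells at 1 × 10^4 cells/100 μL exposed to compounds for 72 h. Fluorescent viability reagent added for the final 2 h, then fluorescence read. Viability expressed as percent of untreated cells after subtracting a media-only blank.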

[7] = Safety index, ratio of HMBPP IC50 to compound IC50 for human K562 cells; assay type: ADME, cell-based; conditions: read-out: Ratio IC50
In short: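 Direct K562 toxicity: 1 × 10^4 cells/100 μL exposed to compounds for 72 h, with cell quantibluo reagent added for the final 2 h and a fluorescence read-out. Viable cells were expressed as % of untreated control after subtracting a media-only blank, giving an IC50. The fold value divides the reference IC50 by the test IC50.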

[8] = Toxicity in human Vgamma9/Vdelta2 T cells at >= 10 uM treated for 72 hrs measured on day 11 post last treatment by flow cytometry; assay type: cell-based; conditions: vgamma9/vdelta2 t cell; in short: as §2
[9] = target: Butyrophilin subfamily 3 member A1 (Homo sapiens) (UniProt O00481); test: Binding affinity to recombinant C-terminal His-tagged BTN3A1 intracellular domain (unknown origin) expressed in BL21(DE) at […] by isothermal titration calorimetry
In short: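 Full intracellular domain of BTN3A1 was purified as previously described. Protein was at 43 μM and titrant compound at 300–860 μM. Three independent titrations were run per compound.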

[10] = target: Butyrophilin subfamily 3 member A1 (Homo sapiens) (UniProt O00481); test: Binding affinity to recombinant C-terminal His-tagged BTN3A1 intracellular domain (unknown origin) expressed in BL21(DE) assessed as change in entropy at 240 uM by isothermal titration calorimetry
[11] = target: Butyrophilin subfamily 3 member A1 (Homo sapiens) (UniProt O00481); test: Binding affinity to recombinant C-terminal His-tagged BTN3A1 intracellular domain (unknown origin) expressed in BL21(DE) assessed as change in entropy at 480 uM by isothermal titration calorimetry
In short: (§3)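 Purified full BTN3A1 intracellular domain at 43 μM titrated with compound at 300–860 μM by isothermal titration calorimetry. Three independent titrations per compound.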

[12] = target: Butyrophilin subfamily 3 member A1 (Homo sapiens) (UniProt O00481); test: Binding affinity to recombinant C-terminal His-tagged BTN3A1 intracellular domain (unknown origin) expressed in BL21(DE) assessed as change in entropy at 688 uM by isothermal titration calorimetry; in short: as §3
[13] = target: Butyrophilin subfamily 3 member A1 (Homo sapiens) (UniProt O00481); test: Inhibition of HMBPP binding to recombinant C-terminal His-tagged BTN3A1 intracellular domain (unknown origin) expressed in BL21(DE) assessed as change in entropy of HMBPP binding at 10-fold higher dose of compound by isothermal titration calorimetry (reference value: 19 kJ/mol); assay type: cell-based
[14] = target: Butyrophilin subfamily 3 member A1 (Homo sapiens) (UniProt O00481); test: Inhibition of HMBPP binding to recombinant C-terminal His-tagged BTN3A1 intracellular domain (unknown origin) expressed in BL21(DE) assessed as change in entropy of HMBPP binding at 100-fold molar excess of compound by isothermal titration calorimetry (reference value: 19 kJ/mol); assay type: cell-based
[15] = target: Butyrophilin subfamily 3 member A1 (Homo sapiens) (UniProt O00481); test: Inhibition of HMBPP binding to recombinant C-terminal His-tagged BTN3A1 intracellular domain (unknown origin) expressed in BL21(DE) by isothermal titration calorimetry

Chain of Butyrophilin subfamily 3 member A1 (Homo sapiens) (O00481 30-513 limits assumed): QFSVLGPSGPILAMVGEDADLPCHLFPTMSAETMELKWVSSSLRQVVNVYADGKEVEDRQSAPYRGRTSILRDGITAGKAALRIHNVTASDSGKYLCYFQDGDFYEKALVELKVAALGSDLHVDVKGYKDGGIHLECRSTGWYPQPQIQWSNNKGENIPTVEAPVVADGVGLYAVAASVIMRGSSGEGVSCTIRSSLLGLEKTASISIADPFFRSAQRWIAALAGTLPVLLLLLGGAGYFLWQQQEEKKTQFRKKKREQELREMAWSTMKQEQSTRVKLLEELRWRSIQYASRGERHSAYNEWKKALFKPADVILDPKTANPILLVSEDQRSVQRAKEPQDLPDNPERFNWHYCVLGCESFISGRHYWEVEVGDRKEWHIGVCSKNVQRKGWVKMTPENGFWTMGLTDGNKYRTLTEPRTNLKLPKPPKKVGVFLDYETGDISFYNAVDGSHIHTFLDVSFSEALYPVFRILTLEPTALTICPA

Row | SMILES | Activity [1] | Activity [2] | IC50 at 72 h [4] [µM] | IC50 [6] [µM] | other results
1 | CC(C)=CCCP(=O)(CP(=O)(OCOC(=O)C(C)(C)C)OCOC(=O)C(C)(C)C)OCOC(=O)C(C)(C)C (configuration not stated) |  |  | > 100 | 9.7 | selectivity ratio [7]: > 10
2 | C/C(=C\CCP(=O)(O)CP(=O)(O)O)CO |  |  | > 100 | > 100 | TdeltaS [10]: -12 kcal/mol; TdeltaS [11]: -13.2 kcal/mol; TdeltaS [12]: -12.1 kcal/mol
3 | CC(C)=CCCP(=O)(O)CP(=O)(O)O |  |  | > 100 | > 100 | TdeltaS [13]: -1.1 kcal/mol; TdeltaS [14]: 6.69 kcal/mol; inhibition [15]: Dose-dependent effect
4 | C/C(=C\CCP(=O)(O)O)CO |  |  |  |  | Ratio EC50 [3]: 0.00013
5 | COP(=O)(CC/C=C(\C)CO)CP(=O)(OC)OC (configuration not stated) |  |  | > 100 | > 100 | 

Second part, led by results:

Row | Activity [1] | Activity [2] | SMILES | IC50 at 72 h [4] [µM] | IC50 [6] [µM] | other results
6 | Active | Active | C/C(=C\CCP(=O)(OCOC(=O)C(C)(C)C)OCOC(=O)C(C)(C)C)CO | 0.6 |  | Ratio EC50 [3]: 0.094; Ratio IC50/EC50 [5]: 110
7 | Active | Active | C/C(=C\COP(=O)(O)OP(=O)(O)O)CO | 0.5 | > 100 | 
8 | Active | Active | C/C(=C\CCP(=O)(CP(=O)(OCOC(=O)C(C)(C)C)OCOC(=O)C(C)(C)C)OCOC(=O)C(C)(C)C)CO (configuration not stated) | 3.5 |  | Activity [8]: Toxic; Activity [9]: inactive; Ratio IC50/EC50 [5]: 85; selectivity ratio [7]: > 29
